Reference: ChEMBL document CHEMBL1153820, “Novel derivatives of pyridylbenzo[b]thiophene-2-carboxamides and benzo[b]thieno[2,3-c]naphthyridin-2-ones: minor structural variations provoke major differences of antitumor action mechanisms” (J Med Chem, 2009)
Activity calls are given as the source filed them. The rule behind the calls is not given here.

Columns and labels:
[1] = species on record: Bos taurus; test: Inhibition of calf thymus topoisomerase 1-mediated DNA relaxation assessed as induction of plasmid DNA nicking at 100 uM by gel electrophoresis
Method in brief: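 Purified calf thymus topoisomerase I (6 U) was incubated with negatively supercoiled pCI plasmid (0.8 μg), with or without compound, in Tris-HCl relaxation buffer (pH 7.5, 175 mM KCl, 5 mM MgCl2) at 37 °C for 30 min. The reaction was stopped with SDS and proteinase K, then phenol-extracted. Samples were split onto 1% agarose gels with and without ethidium bromide to separate nicked, supercoiled and relaxed forms, and read under UV.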

[2] = system: NCI-H460; test: Growth inhibition of human H460 cells after 72 hrs by MTT method; type: functional, cell-based; details: NCI-H460, 72 h
Method in brief: (§1)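 Cells in DMEM with 10% FBS, 2 mM L-glutamine, penicillin/streptomycin, 37 °C, 5% CO2. Seeded at 1 × 10^4 to 3 × 10^4 cells/mL. Compound given as five 10-fold dilutions (10-8–10-4 M, DMSO under 1%) for 72 h, then MTT read-out. Quadruplicate, three experiments. IC50 by linear regression between concentrations bracketing 50% growth; top concentration reported as ">" when not reached.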

[3] = system: HeLa; test: Growth inhibition of human HeLa cells after 72 hrs by MTT method; type: functional, cell-based; method in brief: as §1
[4] = system: MIA PaCa-2; test: Growth inhibition of human MIAPaCa2 cells after 72 hrs by MTT method; type: functional, cell-based; details: MIA PaCa-2, 72 h; method in brief: as §1
[5] = system: SW-620; test: Growth inhibition of human SW620 cells after 72 hrs by MTT method; type: functional, cell-based; details: SW-620, 72 h; method in brief: as §1
[6] = system: MCF7; test: Growth inhibition of human MCF7 cells after 72 hrs by MTT method; type: functional, cell-based; details: MCF7, 72 h; method in brief: as §1
[7] = system: Calf thymus DNA; test: Binding affinity to calf thymus DNA assessed as change in melting temperature at [compound]/[polynucleotide] ratio of 0.3 at pH 7.0; type: nucleic-acid assay; details: Bos taurus
Method in brief: (§2)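 Thermal denaturation of ct-DNA (sonicated, filtered, concentration as phosphate) alone and with compound in Na cacodylate buffer pH 7.0, I = 0.05 mol dm-3. Absorbance at 260 nm followed versus temperature, ligand absorbance subtracted, scale normalized. Tm is the transition midpoint, from the first-derivative maximum or by tangent method. ΔTm = Tm(complex) − Tm(free DNA). Mean of at least two runs, error ±0.5 °C.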

[8] = system: Calf thymus DNA; test: Binding affinity to calf thymus DNA assessed as change in melting temperature at [compound]/[polynucleotide] ratio of 0.5 at pH 7.0; type: nucleic-acid assay; details: Bos taurus; method in brief: as §2
[9] = system: MIA PaCa-2; test: Cell cycle arrest in human MIAPaCa2 cells assessed as accumulation at subG1 phase at 5 uM after 24 hrs by flow cytometry; type: functional
Method in brief: (§3)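 MiaPaCa-2 cells (2 × 10^5/well) seeded, compound (5 μM) added after 24 h, exposed 24 or 48 h. Attached and floating cells pooled, fixed in 70% ethanol, stained with propidium iodide 50 μg/mL plus RNase A. 20 000 events by flow cytometry; phase percentages (sub-G1 taken as apoptotic) from DNA histograms. Duplicates, repeated at least twice.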

[10] = system: MIA PaCa-2; test: Cell cycle arrest in human MIAPaCa2 cells assessed as accumulation at G1/G0 phase at 5 uM after 24 hrs by flow cytometry; type: functional; method in brief: as §3
[11] = system: MIA PaCa-2; test: Cell cycle arrest in human MIAPaCa2 cells assessed as accumulation at S phase at 5 uM after 24 hrs by flow cytometry; type: functional; method in brief: as §3
[12] = system: MIA PaCa-2; test: Cell cycle arrest in human MIAPaCa2 cells assessed as accumulation at G2/M phase at 5 uM after 24 hrs by flow cytometry; type: functional; method in brief: as §3
[13] = system: MIA PaCa-2; test: Cell cycle arrest in human MIAPaCa2 cells assessed as accumulation at subG1 phase at 5 uM after 48 hrs by flow cytometry; type: functional; method in brief: as §3
[14] = system: MIA PaCa-2; test: Cell cycle arrest in human MIAPaCa2 cells assessed as accumulation at G1/G0 phase at 5 uM after 48 hrs by flow cytometry; type: functional; method in brief: as §3
[15] = system: MIA PaCa-2; test: Cell cycle arrest in human MIAPaCa2 cells assessed as accumulation at S phase at 5 uM after 48 hrs by flow cytometry; type: functional; method in brief: as §3
[16] = system: MIA PaCa-2; test: Cell cycle arrest in human MIAPaCa2 cells assessed as accumulation at G2/M phase at 5 uM after 48 hrs by flow cytometry; type: functional; method in brief: as §3
[17] = system: MIA PaCa-2; test: Induction of cell shape disruption in human MIAPaCa2 cells at 5 uM after 24 hrs by immunofluorescence spectroscopy; type: functional, cell-based
Method in brief: (§4)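 MiaPaCa-2 cells (2 × 10^5) grown overnight on coverslips, then exposed to 5 μM compound for 24 h. Fixed in 4% formaldehyde, permeabilized with 0.1% Triton X-100, blocked with 4% FCS. Stained with mouse anti-α-tubulin (1/200, 2 h) and FITC anti-mouse secondary (1/500, 1 h). Nuclei stained with DAPI 100 ng/mL; fluorescence microscopy at 400×.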

[18] = system: MIA PaCa-2; test: Induction of tubulin network disruption in human MIAPaCa2 cells at 5 uM after 24 hrs by immunofluorescence spectroscopy; type: functional, cell-based; method in brief: as §4
[19] = system: MIA PaCa-2; test: Induction of multinucleation in human MIAPaCa2 cells at 5 uM after 24 hrs by DAPI staining; type: functional, cell-based; method in brief: as §4
[20] = system: MIA PaCa-2; test: Induction of nuclear fragmentation in human MIAPaCa2 cells at 5 uM after 24 hrs by DAPI staining; type: functional, cell-based; method in brief: as §4
[21] = system: MIA PaCa-2; test: Induction of apoptosis in human MIAPaCa2 cells by flow cytometry; type: functional, cell-based; method in brief: as §3
[22] = system: Calf thymus DNA; test: Binding affinity to calf thymus DNA at pH 7.0 by fluorimetric titration method; type: nucleic-acid assay; details: Bos taurus
Method in brief: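 Fluorimetric titration: ct-DNA portions added to compound at about tenfold lower concentration than in UV/vis, absorbance below 0.05 at excitation. Emission 350–550 nm in Na cacodylate buffer pH 7.0, I = 0.05 mol dm-3. log Ks from Scatchard fitting (nonlinear least squares) at fixed n = 0.2.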

[23] = system: Calf thymus DNA; test: Binding affinity to calf thymus DNA assessed as decrease in DNA bands at 245 nm and 280 nm wavelength by CD spectroscopy; type: nucleic-acid assay; details: Bos taurus
[24] = species on record: Bos taurus; test: Inhibition of calf thymus topoisomerase 1-mediated DNA relaxation assessed as induction of plasmid DNA nicking at 200 uM by gel electrophoresis
Method in brief: (§5)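 Supercoiled pCI plasmid (0.8 μg) with calf thymus topoisomerase I (6 U) ± compound (200 μM) in Tris-HCl pH 7.5, 175 mM KCl, 5 mM MgCl2, 0.1 mM EDTA, 2.5% glycerol; 37 °C, 30 min. Stopped with SDS, then proteinase K and phenol/chloroform extraction. Samples run on 1% agarose with and without 0.5 μg/mL ethidium bromide to resolve nicked, supercoiled and relaxed forms; UV visualization.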

[25] = species on record: Bos taurus; test: Inhibition of calf thymus topoisomerase 1-mediated DNA relaxation at 200 uM by gel electrophoresis; method in brief: as §5
[26] = system: Calf thymus DNA; test: Binding affinity to calf thymus DNA at pH 7.0 by UV/Visible spectroscopy; type: nucleic-acid assay; details: Bos taurus
Method in brief: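 UV/vis titration: portions of ct-DNA (as phosphate) added to compound (c = 1.2 × 10-5 mol dm-3). Na cacodylate buffer pH 7.0, I = 0.05 mol dm-3; change followed at λmax 314 nm. Ks and n from Scatchard equation by nonlinear least-squares fitting.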

[27] = system: Calf thymus DNA; test: Binding affinity to calf thymus DNA minor groove assessed as change in DNA spectrum by CD spectroscopy; type: nucleic-acid assay; details: Bos taurus

Compound | IC50 [2] | IC50 [3] | IC50 [4] | IC50 [5] | IC50 [6] | ΔTm [7] | ΔTm [8] | Activity [9] | Activity [10] | Activity [11] | Activity [12] | Activity [13] | Activity [14] | Activity [15] | Activity [16] | further results
N=C(N)c1ccc(-c2cc3ccc(C(=N)N)cc3[nH]2)cc1 |  |  |  |  |  |  |  |  |  |  |  |  |  |  |  | Activity [1]: inactive
N#Cc1cnc2[nH]c(=O)c3sc4ccccc4c3c2c1 | > 100 µM | 7 µM | 12 µM | 22 µM | 45 µM |  |  |  |  |  |  |  |  |  |  | 
N#Cc1ccc(NC(=O)c2sc3ccccc3c2Cl)nc1 | 59 µM | 2 µM | 8 µM | 20 µM | 20 µM |  |  |  |  |  |  |  |  |  |  | 
CC[C@@]1(O)C(=O)OCc2c1cc1n(c2=O)Cc2cc3ccccc3nc2-1 |  |  |  |  |  |  |  |  |  |  |  |  |  |  |  | Activity [1]: Active
O=c1[nH]c2ccncc2c2c1sc1ccccc12 | > 100 µM | 14 µM | 7 µM | 6 µM | > 100 µM |  |  |  |  |  |  |  |  |  |  | 
Cl.O=C(Nc1ccc(C2=NCCN2)nc1)c1sc2ccccc2c1Cl | 1.3 µM | 1 µM | 1.6 µM | 1.3 µM | 4 µM | 0 °C | 0.9 °C | 18.5% | 17.5% | 16% | 66.5% | 36% | 23.14% | 26% | 50.9% | Activity [17]: Active; Activity [18]: Active; Activity [19]: Active; Activity [20]: Active; Activity [21]: Active
Cl.O=c1[nH]c2ncc(C3=NCCN3)cc2c2c1sc1ccccc12 | 1 µM | 1.7 µM | 1 µM | 0.6 µM | 1.6 µM | 6.6 °C | 8.7 °C | 2% | 38.9% | 41.5% | 19.7% | 1.7% | 52.8% | 33.2% | 14.1% | log Ks [22]: 6.44; Activity [23]: Active; Activity [24]: inactive; Activity [25]: Active
O=C(Nc1ccncc1)c1sc2ccccc2c1Cl | 68 µM | 2 µM | 38 µM | 38 µM | 51 µM |  |  |  |  |  |  |  |  |  |  | 
Cl.O=C(Nc1ccc(C2=NCCN2)cn1)c1sc2ccccc2c1Cl | 1 µM | 1.5 µM | 1 µM | 1 µM | 1.8 µM | 1.3 °C | 2.1 °C | 3.2% | 37.7% | 41.6% | 20.7% | 4.9% | 52.3% | 32.6% | 15.1% | log Ks [26]: 5.7; log Ks [22]: 5.6; Activity [27]: Active; Activity [24]: inactive
